Only a selection was taken, and hits are over-represented in it overall.
CHOP inhibitor: inhibitors of CHOP induction in ER stress response; CHO-K1 CHOP-promoter luciferase, tunicamycin-induced, 15-18 h; inhibition, % at 10 µM; actives 3.8% (n = 220,000);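 active = compounds that reduced the stress-induced luciferase reporter signal by more than about 70% of percent inhibition, limit read from the data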;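 note: 0% = tunicamycin plus vehicle and 100% = wells without tunicamycin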
A1 inh: inhibitors of the anti-apoptotic protein A1, read as caspase activation. MEF A1-2A-BIM cells, Caspase-Glo 3/7 luminescence, 3 h; percent of clofoctol response, vehicle zero. caspase activation, % (test concentration not listed). actives 0.066% (n = 330,000). AID 2462;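 active = over half of replicate activation scores above 10%, or exactly half above 10 with the replicate mean above 10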
CHOP UPR activ: activators of apoptotic arm of unfolded protein response (CHOP); actives 0.34% (n = 330,000); activation, % at 10 µM; AID 449763; CHO-CHOP luciferase reporter, UPR activation, luminescence; percent of tunicamycin response over DMSO baseline;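 active = at 10 µM dose, activation of 40% or more, normalized to positive control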;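 note: 100% = tunicamycin at 10 µg/mL and 0% = DMSO alone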
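Assay system: CHO-CHOP cells, stable luciferase reporter of PERK-eIF2a-CHOP signalling / Buffer or medium: F12 plus 10% serum / Compound dosing: one dose, 10 µM in 0.5% DMSO / Times: 6 h compound treatment, 37 °C / Technique: luciferase luminescence / Read-out: % reporter activation, DMSO baseline versus tunicamycin full activation / Benchmarks: tunicamycin and DMSO controls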
XBP1 UPR activ: activators of adaptive arm of unfolded protein response (XBP1); actives 0.33% (n = 330,000); activation, % at 20 µM; CHO-XBP1 luciferase reporter, IRE1-XBP1 UPR activation, luminescence; percent of tunicamycin response, DMSO as zero;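 active = versus positive control, 20 µM dose yields 30% or more activation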;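 note: 100% = tunicamycin at 10 µg/mL and 0% = DMSO only wells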
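Material – CHO cell line with stable XBP1 luciferase reporter · Buffer or medium – F12 plus 10% FBS · Compound – single point, 20 µM final compound, 1% DMSO · Schedule – 16-18 h cell attachment at 37 °C, then 6 h compound exposure · Signal – Steady-Glo luminescence read · Benchmarks – high control tunicamycin 10 µg/mL final, low control DMSO vehicle only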
* hit, by the source's call; / = not tested or not shown; ! = not confirmed by another sample.

SMILES | CHOP inhibitor | A1 inh | CHOP UPR activ | XBP1 UPR activ
COc1ccc(CN(C(=O)CN2C(=O)C(C)Oc3ccccc32)C2CCCC2)c(OC)c1 (stereo not given) | 71.4* | 0.6 | 0.2 | 1.9
O=[N+]([O-])c1c(NCCCO)cc(SCc2ccco2)c2nonc12 | 19.5 | -0.5 | 0.0 | -0.7
Cc1ccc(S(=O)(=O)NC(C)C(c2cccs2)N2CCN(c3ccccc3)CC2)cc1 (stereo not given) | 78.3* | -0.4 | 3.4 | -0.7
O=C(COC(=O)CNC(=O)c1ccccc1F)NC12CC3CC(CC(C3)C1)C2 | / | 0.2 | 1.0 | -0.2
COc1ccc(/C=C/C(=O)Nc2sc3c(c2C(=O)NCc2cccnc2)CCCC3)cc1 | 81.0* | 0.4 | 2.4 | 5.2
CCOP(=O)(OCC)C(Nc1cccc(C(F)(F)F)c1)c1ccc(C)cc1 (stereo not given) | 11.8 | 1.5 | 2.1 | -1.6
O=c1cc(N2CCOCC2)[nH]c(=O)n1C1CCCCC1 | -8.0 | 0.6 | -3.0 | 0.6
CCc1ccc(-c2nc(CSCC(=O)N3CCN(c4ccccn4)CC3)c(C)o2)cc1 | 86.0* | 1.3 | -1.6 | 2.9
CCC(C)(C)c1ccc(OCCCC[n+]2cccc(C)c2C)c(C(C)(C)CC)c1 | 78.5* | 0.3 | 18.9 | 23.1
CC(C)CC(=O)O/N=C1\C(=O)N(Cc2ccc(Cl)cc2)c2ccc([N+](=O)[O-])cc21 | 90.3* | 0.4 | 0.6 | 0.6
COC(=O)CN1C(=S)N(c2ccc(Cl)cc2)C(=O)C1CC(=O)Nc1ccc(Cl)cc1 (stereo not given) | 91.3* | 0.6 | 1.4 | -6.0
CCc1ccc2c(c1)C(c1ccc([N+](=O)[O-])cc1)=NNC(c1ccc(F)cc1)=N2 | 85.8* | -0.6 | 5.2 | 4.3
Cc1nn(CC2CC2)c(=O)n1-c1ccc(Cl)cc1 | 7.7 | -0.5 | -0.4 | -0.8
O=CN1c2ccccc2CSc2ccccc21 | / | 0.6 | 0.4 | 0.6
CCN(CC)S(=O)(=O)c1ccc(C(=O)/C=C/c2ccc(-c3ccc([N+](=O)[O-])cc3)o2)cc1 | -14.2 | -0.2 | 2.2 | 3.7
COCCNC(=O)/C(C#N)=C1\N=C(NC(=O)c2cccs2)c2ccccc21 | / | -0.3 | 2.2 | -0.3
Cn1c(CC(=O)Nc2ccccc2F)nnc1SCC(=O)Nc1nccs1 | / | 0.7 | 3.5 | -4.4
Clc1ccc(OCc2nnc(SCc3nnc(-c4ccccc4)o3)o2)c(Cl)c1 | 76.5* | -0.5 | 1.6 | -2.9
COCC(C)NC(=O)CCS(=O)(=O)c1nc(-c2ccc(OC)cc2)cc(C(F)(F)F)n1 (stereo not given) | -88.5 | -0.1 | 0.8 | -8.6
CC(C)c1ccccc1NC(=O)CNCCc1ccc(C(F)(F)F)cc1 | 75.8* | -1.2 | -3.9 | 2.0
CC(C)(C)c1nn(-c2ccccc2)c2[nH]c(=O)c(CNCc3ccc4c(c3)OCO4)cc12 | 94.2* | -0.3 | 1.8 | 11.1
COC(=O)c1ccc(NC(=O)Nc2ccc(F)cc2)cc1 | 39.5 | -5.5 | 2.4 | 4.5
CC(C)[C@H](NC(=O)N1CC(=O)Nc2ccccc21)C(=O)N1CCC(C(=O)O)CC1 | / | -0.3 | 0.3 | -3.6
CCn1c(O)c(C=NCc2cccs2)c(=O)n(CC)c1=S | 73.2* | 0.8 | -1.4 | -2.4
O=C(CN1C(=O)c2ccccc2S1(=O)=O)c1ccc2c(c1)OCCO2 | 94.3* | -2.6 | -10.2 | -11.0
SMILES | CHOP inhibitor | A1 inh | CHOP UPR activ | XBP1 UPR activ
Cc1oc(C)c2c(=O)ccc3c(c12)OC(N)=C(C#N)C3c1ccccc1 (stereo not given) | 13.1 | 0.8 | -2.4 | -3.1
Cc1nnc(C)n1/N=C/c1ccc(O)cc1 | 5.5 | 0.4 | 0.1 | -2.5
CCCCc1oc2ccccc2c1C(=O)c1cc(I)c(OCCN(CC)CC)c(I)c1 | 86.1*! | -0.4 | 3.5 | -5.7
CCN(c1ccccc1)S(=O)(=O)c1ccc(C(=O)N2CCN(c3ccccc3)CC2)cc1 | / | -1.2 | -0.1 | -2.0
COc1ccc(OC)c(NC(=O)[C@@]2(CC(=O)O)CC(/C=C/c3ccccc3)=NO2)c1 | / | 0.0 | 0.5 | 3.0
CC(C)CC(COCc1cccc(Cl)c1)N1CCN(C(=O)c2ccc(C(F)(F)F)cc2)CCC1=O (stereo not given) | 76.8* | 3.0 | -0.3 | -1.7
Cc1ccc2oc(-c3ccc(C)c(NC(=S)NC(=O)c4cccs4)c3)nc2c1 | 5.2 | 0.2 | 4.8 | 1.4
CCc1nc(N(CC)CC)c2oc3ccccc3c2n1 | 91.0* | -0.5 | 0.7 | 3.9
O=C(NC1CCCCCC1)C1CCC(CNS(=O)(=O)c2ccc(Br)s2)CC1 (stereo not given) | 94.7* | 1.1 | -0.7 | -2.6
Cc1ccc(S(=O)(=O)NCC(=O)Nc2ccc(C(F)(F)F)cc2)cc1 | 92.1* | / | -0.1 | -1.7
COc1ccc(OC)c(-c2cc(C3CCN(c4cc(Cl)nc(N)n4)CC3)[nH]n2)c1 | 72.8* | -0.3 | 1.2 | 4.5
CC(=O)Oc1ccc(C(=O)NCc2ccc3c(c2)OCO3)cc1 | / | -1.6 | 2.0 | -4.4
COC(=O)c1c(NC(=O)COC(=O)C2CCC2)sc(C)c1C | / | -0.7 | -1.0 | 0.8
O=C1ON=C(c2ccccc2)/C1=C/c1ccc(-c2ccccc2[N+](=O)[O-])o1 | 103.5* | 0.4 | / | /
COc1cc(NS(=O)(=O)c2ccc(Nc3nc(-c4ccccn4)cs3)cc2)nc(OC)n1 | -18.0 | -0.7 | -1.5 | -4.0
COc1cccc(CN2CCN(c3cccc(C(F)(F)F)c3)CC2)c1OC | 71.3* | 0.2 | -0.5 | 0.0
CC(=O)Nc1ccc(N/C=C/C(=O)C(C)(C)C)cc1 | 21.0 | -0.4 | 3.3 | 3.5
CCOC(=O)c1sc(NC(=O)Nc2ccccc2Cl)cc1C | 80.1* | -6.7 | 5.7 | 3.5
O=c1[nH]cnc2c1sc1nc3c(c(-c4ccc(Cl)cc4)c12)CCC3 | 85.4* | -0.2 | 0.8 | -3.2
Cc1nn(C)c(C)c1/C=C(/C(=O)C(C)(C)C)n1cncn1 | -8.8 | 0.8 | 1.6 | -4.5
CCCCCc1c(C)nc(Nc2nc(C)c3cc(OC)ccc3n2)[nH]c1=O | 89.7* | 0.1 | 1.3 | 17.9
COc1ccc(C(NC(=O)C(C)C)c2ccc3cccnc3c2O)cc1 (stereo not given) | 78.8* | -1.1 | -0.1 | 6.4
O=C(c1ccco1)N1CCN(Cc2nc3ccccc3[nH]2)CC1 | / | -0.9 | 1.6 | -1.9
O=C(CCNS(=O)(=O)c1ccccc1)NNC(=O)COc1ccccc1F | / | -1.0 | 0.3 | 1.1
CCCCc1c(C)c2cc(C)ccc2[nH]c1=O | 78.9* | 0.0 | -2.0 | -0.2
CCC(C)CCN1C(Nc2ccccc2)=NC[C@@H]1C (stereo not given in full) | / | 0.0 | -2.4 | 1.2
COC(=O)C(C)Oc1ccc(-c2nccc(-c3cccs3)n2)cc1 (stereo not given) | 91.5* | -0.4 | 7.0 | -0.2
